mABHD4 FP – ABHD4 inhibitors, primary screen, biochemical, fluorescence polarization, mouse | (Lyso)-N-acylphosphatidylethanolamine lipase (Mus musculus), Q8VD66 | purified mABHD4, FP-Rh probe fluorescence polarization | inhibition, % at 8.92 µM | hit rate 0.54% among 370,000;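 active = inhibition exceeding the mean over every tested compound plus 3 SD, cut at about 30% in these data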;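 note: 0% = plate median of compound wells and 100% = S159A mutant with DMSO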
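Assay system: mABHD4 protein; medium: HEPES pH 7.0, NaCl, Pluronic buffer; dosing: 8.92 µM, single dose; schedule: 45 min + 60 min at 25 °C; signal: FP readout, ex 525 nm / em 598 nm; read-out: normalized percent inhibition of probe labeling; repeats: single replicate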
PAFAH2 FP inh – PAFAH2 enzyme inhibitors, primary screen, biochemical, fluorescence polarization, human; Platelet-activating factor acetylhydrolase 2, cytoplasmic (Homo sapiens), Q99487; recombinant PAFAH2, FP-rhodamine activity probe; inhibition, % at 3.39 µM; hit rate 0.99% among 340,000;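 active = inhibition above the mean over all tested compounds plus 3 SD, cut at about 30% in these data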;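 note: inhibitors block probe labeling of enzyme so polarization drops; 0% = enzyme with DMSO and 100% = wells lacking PAFAH2 protein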
pPAFAH FP inh – pPAFAH enzyme inhibitors, primary screen, biochemical, fluorescence polarization, human | recombinant pPAFAH, FP-rhodamine probe fluorescence polarization | inhibition, % at 3.39 µM | hit rate 1.5% among 330,000 | AID 463082, 2010 | Platelet-activating factor acetylhydrolase (Homo sapiens), Q13093;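 active = inhibition above the mean inhibition across the screen plus 3 SD, cut at about 25% in these data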;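 note: inhibitors block binding of the rhodamine activity-based probe so polarization drops; 0% = enzyme with DMSO and 100% = wells lacking pPAFAH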
Target sequence (Q13093 whole entry, looked up): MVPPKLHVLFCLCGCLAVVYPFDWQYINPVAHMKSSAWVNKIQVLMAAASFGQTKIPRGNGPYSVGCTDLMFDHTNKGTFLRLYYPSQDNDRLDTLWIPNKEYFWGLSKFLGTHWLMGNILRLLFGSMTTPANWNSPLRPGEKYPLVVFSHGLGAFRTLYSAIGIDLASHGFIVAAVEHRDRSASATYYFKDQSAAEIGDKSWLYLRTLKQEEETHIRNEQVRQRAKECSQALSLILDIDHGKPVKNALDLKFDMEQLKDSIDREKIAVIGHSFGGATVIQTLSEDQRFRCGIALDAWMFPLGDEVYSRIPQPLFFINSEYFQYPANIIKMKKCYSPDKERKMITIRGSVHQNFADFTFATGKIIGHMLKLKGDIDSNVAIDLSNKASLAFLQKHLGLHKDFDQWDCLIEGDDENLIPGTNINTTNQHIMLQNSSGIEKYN
PAFAH1B3 inh – PAFAH1B3 enzyme inhibitors, primary screen, biochemical, fluorescence polarization, human. recombinant PAFAH1B3, FP-rhodamine probe. hit rate 0.28% among 340,000. Platelet-activating factor acetylhydrolase IB subunit alpha1 (Homo sapiens), Q15102. inhibition, % at 3.39 µM. AID 492972, 2010;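 active = inhibition above the screen-wide average of all tested compounds plus 3 SD, cut at about 25% in these data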;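 note: 0% = enzyme with DMSO only and 100% = wells lacking PAFAH1B3 protein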
HTRA1 inhibitor – HTRA1 serine protease inhibitors, primary screen, biochemical, fluorescence polarization, HTS. Q92743. recombinant HTRA1, FP-rhodamine activity-based probe. inhibition, % at 5.96 µM. hit rate 0.5% among 340,000. AID 504803, 2011; in the data active = inhibition above about 36%;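 note: 0% = enzyme with DMSO and 100% = wells lacking enzyme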
PAFAH1B2 FP inh – PAFAH1B2 enzyme inhibitors, primary screen, biochemical, fluorescence polarization, human | Platelet-activating factor acetylhydrolase IB subunit alpha2 (Homo sapiens), P68402 | recombinant PAFAH1B2, FP-rhodamine activity probe | inhibition, % at 3.39 µM | hit rate 1.2% among 340,000 | AID 492953, 2010;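 active = inhibition above the mean of all tested compounds plus 3 SD, cut at about 24% in these data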;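 note: 0% = enzyme with DMSO and 100% = wells lacking PAFAH1B2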
Target sequence (P68402 whole entry, looked up): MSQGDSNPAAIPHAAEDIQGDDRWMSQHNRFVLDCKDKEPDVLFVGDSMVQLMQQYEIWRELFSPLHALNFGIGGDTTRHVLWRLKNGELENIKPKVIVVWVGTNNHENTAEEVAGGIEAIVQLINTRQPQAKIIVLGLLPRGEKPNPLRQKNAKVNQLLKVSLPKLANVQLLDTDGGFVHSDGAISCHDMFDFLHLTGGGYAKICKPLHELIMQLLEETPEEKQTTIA
pPAFAH confirm – pPAFAH (PLA2G7) enzyme inhibitors, confirmation, biochemical, fluorescence polarization, human | shares compounds with pPAFAH FP inh | recombinant pPAFAH, FP-Rh probe fluorescence polarization | inhibition, % at 3.39 µM | hit rate 72% among 2,300;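 active = mean inhibition of the triplicate above the hit cutoff set for the earlier primary screen, cut at about 25% in these data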;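 note: 0% = enzyme with DMSO and 100% = wells lacking pPAFAH enzyme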
HTRA1 conf – HTRA1 protease inhibitors, retest, confirmation, biochemical, fluorescence polarization; recombinant HTRA1, FP-rhodamine activity-based probe; inhibition, % at 5.96 µM; hit rate 66% among 1,600; shares compounds with HTRA1 inhibitor;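 active = mean inhibition over three repeats above a set limit taken from the earlier primary screen, cut at about 37% in these data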;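 note: 0% = HTRA1 with DMSO and 100% = wells lacking HTRA1; inhibitors block probe binding so polarization drops and inhibition rises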
ABHD4 confirm – ABHD4 inhibitors, retest, confirmation, biochemical, fluorescence polarization, mouse | purified mABHD4, FP-Rh probe fluorescence polarization | hit rate 55% among 1,800 | shares compounds with mABHD4 FP | inhibition, % at 8.92 µM | AID 720658, 2013;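 active = mean inhibition across replicates above the hit cutoff set in the primary screen, cut at about 30% in these data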;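 note: 0% = wild-type ABHD4 with DMSO and 100% = catalytically dead S159A mutant with DMSO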
Numbers without * were called inactive; . = no result given. Hits are enriched below; roughly 2.8% of the tested compounds scored in any of these assays.

SMILES | mABHD4 FP | PAFAH2 FP inh | pPAFAH FP inh | PAFAH1B3 inh | HTRA1 inhibitor | PAFAH1B2 FP inh | pPAFAH confirm | HTRA1 conf | ABHD4 confirm
CN1[C@H](Cc2ccccc2)COc2cc(N3CCCC3)ccc2S1(=O)=O | -11 | . | . | . | . | . | . | . | .
COCCN=c1scc(-c2ccco2)n1/N=C/c1ccc(O)c(O)c1O | 60* | 25 | 64* | 8 | 68* | -8 | 67* | 78* | 62*
OCCNc1nc(Nc2ccccc2)nc2ccccc12 | -2 | 7 | -1 | -1 | 3 | 1 | . | . | .
CC1CCCN(S(=O)(=O)c2ccc(Br)s2)C1 (stereo unspecified) | -5 | -1 | 2 | 2 | -4 | 10 | . | . | .
Cc1cc2nc3c(=O)n(CCc4ccccc4)c(=O)[nH]c3nc2cc1N | 55* | 26 | 56* | 12 | 35 | 9 | 20 | . | 20
Cc1nn(-c2ccccc2)c2c1C(c1ccco1)C(C#N)=C(N)O2 (stereo unspecified) | 13 | 2 | 5 | -5 | 3 | 0 | . | . | .
Cc1ccc(/C=C2\SC(=S)N(/N=C/c3cc([N+](=O)[O-])ccc3O)C2=O)o1 | . | 74* | 63* | 46* | 49* | 26* | 56* | 39* | .
CC(C)N=c1scc(-c2ccco2)n1/N=C/c1ccc(O)c(O)c1 | 36* | 4 | 64* | 6 | 67* | 1 | 69* | 58* | .
COC(=O)[C@]12C[C@H](CC(=O)NCc3ccccc3)C(=O)N(Cc3ccco3)C1=C[C@H](C(C)(C)C)O[C@@H]2C | 7 | . | . | . | . | . | . | . | .
C#CCNC(=O)C[C@H]1C(=O)N(CCCOC)C2=CCCC[C@@]21C(=O)OCC | 6 | . | . | . | . | . | . | . | .
O=C1/C(=C/C=C/c2ccco2)SC(=S)N1c1ccc(O)cc1 | 37* | 17 | 83* | 7 | 23 | -4 | 41* | . | -42
CCCCn1c(=O)[nH]c2nc3cc(N)ccc3nc2c1=O | 68* | 27 | 37* | 4 | 42* | 14 | 14 | 37* | 44*
CN(C)c1cccc(/C=C2\CC3(OC(=O)c4ccc(Cl)cc4)CCCN2C3)c1 (stereo unspecified) | -3 | . | . | . | . | . | . | . | .
N#CCC(=O)Nc1ccc(C(=O)OCC(=O)Nc2ccccc2Sc2ccccc2)cc1 | 52* | . | 71* | . | . | . | 6 | . | -77
O=c1oc(/C=C/c2ccc([N+](=O)[O-])s2)nc2ccccc12 | . | 19 | 6 | -2 | -3 | 7 | . | . | .
COc1cccc(N=Nc2ccc(O)c3ncccc23)c1 | 43* | 5 | 60* | 9 | 76* | 6 | 25* | 67* | 48*
COc1ccc(Br)cc1CNc1ccc(O)cc1 | 65* | 0 | 37* | 13 | 74* | 6 | 10 | 10 | 30*
CCn1nc([N+](=O)[O-])c(C(C#N)c2nc3cc(C(F)(F)F)ccc3s2)c(Cl)c1=O (stereo unspecified) | 85* | 42* | 80* | 15 | 79* | 31* | 70* | 76* | 101*
CN=c1scc(C)n1/N=C/c1ccc(O)c(O)c1O | 41* | 5 | 60* | 8 | 39* | -1 | 9 | 60* | 24
COc1ccc(NC(=O)COC(=O)c2ccc3c(c2)OCCO3)cc1OC | -6 | 14 | 4 | 3 | 1 | -2 | . | . | .
Cc1cc(NC(=O)Nc2cccc(F)c2)n(-c2ccccc2)n1 | -2 | . | . | . | . | . | . | . | .
O=[N+]([O-])c1c(NCCCO)cc(SCc2ccco2)c2nonc12 | 54* | 1 | 59* | 9 | 11 | 6 | -2 | . | 16
O=c1ccc2c(-c3ccccc3)c3ccc(O)cc3oc-2c1 | 43* | 60* | 53* | 39* | 60* | 47* | 47* | 61* | 81*
CCOc1ccc(C(=O)OCC(=O)N2CCOCC2)cc1OCC | 7 | 7 | 9 | 4 | -5 | 2 | . | . | .
O=c1c(-c2ccc(O)cc2)coc2cc(OC3OC(CO)C(O)C(O)C3O)cc(O)c12 (stereo unspecified) | -1 | -6 | -5 | 2 | -14 | 8 | . | . | .
SMILES | mABHD4 FP | PAFAH2 FP inh | pPAFAH FP inh | PAFAH1B3 inh | HTRA1 inhibitor | PAFAH1B2 FP inh | pPAFAH confirm | HTRA1 conf | ABHD4 confirm
O=C(NCc1ccccc1)OC1CCC12CCC(c1ccccc1)CC2 (stereo unspecified) | -12 | . | . | . | . | . | . | . | .
Cc1ccccc1N=Nc1ccc(O)c2ncccc12 | 14 | 1 | 41* | 9 | 37* | 3 | 36* | 65* | .
CCOC(=O)c1ccc(NC(=O)C2(c3ccccc3)CCCC2)cc1 | -13 | -2 | -12 | -1 | -41 | 14 | . | . | .
COc1cccc(O[C@H]2C=C[C@@H](c3ccccc3)O[C@@H]2CO)c1 | -3 | . | . | . | . | . | . | . | .
CCC[C@H]1[C@@H](NC(=O)C(c2ccccc2)c2ccccc2)CC[C@@]23CCCN2C(=O)CCC[C@@H]13 | -1 | . | . | . | . | . | . | . | .
CNc1ccc(Br)cc(C(=O)/C=C/c2ccc(Cl)cc2Cl)c1=O | 33* | 30* | 51* | 4 | 64* | 4 | 36* | 48* | 57*
Cc1ccccc1NC(=O)CSc1nnc(-c2ccco2)c(-c2ccco2)n1 | . | 11 | 45* | 14 | 43* | 7 | 21 | 16 | .
COc1ccc(CN2C(=O)N3Cc4ccc(C)cc4C3CS2(=O)=O)cc1 (stereo unspecified) | 6 | . | . | . | . | . | . | . | .
O=C(O)CSc1cccc[n+]1[O-] | 10 | -4 | 0 | 5 | 7 | -1 | . | . | .
COc1ccc(C(C[N+](=O)[O-])c2c(-c3ccccc3)cc3ccccn23)cc1OC (stereo unspecified) | 9 | -3 | 7 | -3 | 18 | -3 | . | . | .
O=S(=O)(c1ccc2nc(-c3ccco3)c(-c3ccco3)nc2c1)N1CCOCC1 | 56* | 21 | 43* | 12 | 41* | 11 | 13 | 9 | 29
CC(=O)N1CCC(=NNC(=O)c2cc3ccccc3cc2O)CC1 | 34* | 12 | 44* | 14 | 51* | 6 | 6 | 24 | 21
Cc1cc(O)c(Oc2cc(C)cc(O)c2O)c(O)c1 | 29 | 24 | 39* | 10 | 64* | 11 | 15 | 81* | .
O=S(=O)(O)c1cccc2c(N=Nc3ccc(O)c4ncccc34)cccc12 | . | 66* | 92* | 64* | 71* | 41* | 91* | 75* | .
O=C(C1CCCN(S(=O)(=O)c2cccs2)C1)N1CCN(Cc2ccccc2)CC1 (stereo unspecified) | -1 | . | . | . | . | . | . | . | .
